Measurements published in PubChem BioAssay.
Activity calls are given as the source filed them.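 How the source made its calls, unless noted: active means NADPH fluorescence slope more negative than the mean of all samples by about 3 SD, 99.7% confidence; inactive means the rest.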

Assays:
[1] = inhibitors of TNFa-induced NFkB p65 translocation, primary screen, imaging, HUVEC, MLSMR starter and 10KST1 sets (AID 438;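 active means inhibition above 20% together with a positive visual image hit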;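 further: compound added about 3h40 before a 20 min TNFalpha stimulation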;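 on inhibition: signal is the nuclear over cytoplasmic p65 intensity ratio per well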); settings: HUVEC TNFa-induced p65 nuclear translocation; cell count: measured here: nuclei count (cytotoxicity indicator), at 2.08 µM; inhibition: at 2 µM, stronger effect = higher value, 0% TNFa-plus-vehicle, 100% no-TNFa wells
[2] = reduction of polyQ htt aggregates in cells – imaging, exon1htt(103Q)mCFP cells, high-content imaging, primary screen (AID 483;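 active means visual image review flags a hit and inhibition of aggregation exceeds 20%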;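 further: compound exposure lasted 3 days before fixation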;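 on nuclei count: percent of the per-plate median nuclei count of sample wells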); settings: exon1htt(103Q)mCFP cell line, aggregate imaging, at 2 µM; inhibition of aggregation: stronger effect = higher value; nuclei count: measured here: cell count, toxicity
[3] = endothelial E-selectin expression blockers – imaging, HUVEC, immunofluorescence, MLSMR starter and 10KST1 sets, primary screen (AID 487;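 active means visually confirmed hit in the image check and inhibition above 20%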;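 on inhibition: signal is fraction of cell area covered by stained E-selectin grains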;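 on nuclei count: 100% = median nuclei count of all wells on the same plate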); settings: HUVEC TNFalpha-induced E-selectin immunofluorescence imaging, at 2 µM; inhibition: stronger effect = higher value; nuclei count: measured here: cell number, toxicity
[4] = target: Voltage-gated potassium channel subunit beta-2 (Rattus norvegicus) (UniProt P62483); experiment: inhibitors of rat Kvbeta2 reductase activity – biochemical, NADPH fluorescence, primary screen (AID 622;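 active means fluorescence slope higher than the sample average by over 3 SD, cut at about -0.22 in these data, passing the limit was not always enough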;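 further: slope of raw intensity against log time taken from 70 to 1610 s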); settings: recombinant KvBeta, 4-cyanobenzaldehyde reduction, at 10 µM, stronger effect = higher value
[5] = target: Voltage-gated potassium channel subunit beta-2 (Rattus norvegicus) (UniProt P62483); experiment: enhancers of rat Kvbeta2 NADPH turnover – biochemical, NADPH fluorescence, primary screen (AID 623); settings: Recombinant KvBeta, NADPH fluorescence decrease slope, 10 min; at 10 µM; stronger effect = lower value;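 further: fluorescence intensity change per second fitted from 20 to 320 s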
[6] = target: Muscarinic acetylcholine receptor M4 (Homo sapiens) (UniProt P08173); experiment: M4-linked GIRK flux change, two-sided – cell-based, HEK293 M4/GIRK, thallium flux, BTC-AM, M4 allosteric agonist project, primary screen (AID 625;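 active means fluorescence slope after compound addition differing from the mean of all tested samples at 99.7% confidence, mostly higher but some lower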;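 further: thallium influx through GIRK channels coupled to M4 in HEK293 cells with BTC-AM dye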); settings: at 10 µM, actives lie on both sides
Procedure, shortened: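 Assay system: HEK293 cells with M4 receptor and GIRK channels / Controls: carbachol and DMSO controls / Schedule: 1 h dye loading, 2 min kinetic read / Technique: kinetic fluorescence with BTC-AM dye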

[7] = blockers of RIG-like receptor reporter activation – cell-based, Sendai virus stimulus, luciferase, 10K MLSCN set, TLR/RLR signaling modifier project, primary screen (AID 602276;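 active means inhibition at or above 50% at 10 µM; inactive means inhibition below 50%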;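 further: firefly luciferase from ISG56 promoter only with Renilla not read in this screen; 0% = Sendai virus plus DMSO and 100% = medium plus DMSO without virus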); settings: HEK293 RL24 IRF3 luciferase reporter, at 10 µM, stronger effect = higher value
[8] = TLR3 IRF3 reporter activation blockers – cell-based, poly I:C stimulus, luciferase, 10K MLSCN set, primary screen (AID 602277;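 active means inhibition of the reporter signal at or above 50%; inactive means inhibition below 50%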); settings: HEK293-TLR3 RL24 IRF3 luciferase reporter, at 10 µM, stronger effect = higher value

Chain of Voltage-gated potassium channel subunit beta-2 (Rattus norvegicus) (P62483 whole entry, looked up): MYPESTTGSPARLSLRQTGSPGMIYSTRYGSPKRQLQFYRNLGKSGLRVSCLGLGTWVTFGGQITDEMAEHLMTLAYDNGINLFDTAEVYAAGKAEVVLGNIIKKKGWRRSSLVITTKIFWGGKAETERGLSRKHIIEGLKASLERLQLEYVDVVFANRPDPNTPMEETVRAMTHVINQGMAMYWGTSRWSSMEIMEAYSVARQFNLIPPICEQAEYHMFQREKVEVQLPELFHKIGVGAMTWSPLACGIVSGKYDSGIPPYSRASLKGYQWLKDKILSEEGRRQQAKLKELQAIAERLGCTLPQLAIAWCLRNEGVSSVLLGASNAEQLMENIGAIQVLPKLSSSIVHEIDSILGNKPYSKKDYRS
Chain of Muscarinic acetylcholine receptor M4 (Homo sapiens) (P08173 whole entry, looked up): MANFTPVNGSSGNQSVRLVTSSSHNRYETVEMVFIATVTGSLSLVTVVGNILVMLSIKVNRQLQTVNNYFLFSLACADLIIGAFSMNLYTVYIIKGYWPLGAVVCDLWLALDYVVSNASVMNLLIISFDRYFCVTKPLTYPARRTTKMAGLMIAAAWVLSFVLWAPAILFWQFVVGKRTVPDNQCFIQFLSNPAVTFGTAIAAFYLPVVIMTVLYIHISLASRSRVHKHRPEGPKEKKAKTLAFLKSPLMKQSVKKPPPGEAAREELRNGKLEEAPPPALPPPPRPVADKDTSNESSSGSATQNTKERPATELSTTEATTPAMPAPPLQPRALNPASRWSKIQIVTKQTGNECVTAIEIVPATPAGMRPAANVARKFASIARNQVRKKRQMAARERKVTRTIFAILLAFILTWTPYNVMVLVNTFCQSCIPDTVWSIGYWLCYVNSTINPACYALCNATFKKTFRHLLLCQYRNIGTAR

SMILES	cell count [1]	inhibition [1]	inhibition of aggregation [2]	nuclei count [2]	inhibition [3]	nuclei count [3]	fluorescence slope [4]	NADPH fluorescence slope [5]	fluorescence slope [6]	inhibition [7]	inhibition [8]
CC1Cc2ccccc2N1C(=O)Cc1cccs1 (stereo not drawn)	275	-3.1% (inactive)	33.8% (inactive)	74.7%	18.4% (inactive)	93.7%	-0.504 (inactive)	-3.6e-05 (inactive)	0.00407 (inactive)	7.14% (inactive)	-1.13% (inactive)
CCCC(C(=O)NCc1ccco1)N(C(=O)CNS(=O)(=O)c1ccc(Cl)cc1)C1CCCC1 (stereo not drawn)	387	-0.7% (inactive)	-2.5% (inactive)	110%	-210% (inactive)	111%	-0.522 (inactive)	-1.1e-05 (inactive)	0.00544 (inactive)	24.7% (inactive)	25.7% (inactive)
CCCC(=O)Nc1ccccc1NC(=O)CN(C)S(=O)(=O)c1ccc(C)cc1	182	-6.3% (inactive)	-6.6% (inactive)	81.6%	20.2% (inactive)	83.4%	-0.56 (inactive)	-3e-05 (inactive)	0.00633 (inactive)	1.42% (inactive)	11.1% (inactive)
COC(=O)c1ccccc1NC(=O)c1cc(-c2ccc(OC)c(OC)c2)on1	443	-28.4% (inactive)	-3.3% (inactive)	104%	-29.1% (inactive)	111%	-0.269 (inactive)	-3.4e-05 (inactive)	0.00826 (inactive)	3.07% (inactive)	5.03% (inactive)
O=C(c1nc2n(n1)C(c1ccc(Cl)cc1)C=C(c1ccccc1)N2)N1CCOCC1 (stereo not drawn)	811	-3.9% (inactive)	10.6% (inactive)	126%	14.2% (inactive)	110%	-0.0865 (active)	-1.6e-06 (inactive)	0.00624 (inactive)	9.43% (inactive)	-4.24% (inactive)
COc1cccc(OC)c1C(=O)Nc1ccccc1N1CCCC1	417	-3.4% (inactive)	3.7% (inactive)	92.9%	4.8% (inactive)	118%	-0.474 (inactive)	-5.8e-05 (inactive)	0.00391 (inactive)	15.4% (inactive)	8.75% (inactive)
Cc1ccc(C(=O)CSc2nnc(CNc3ccc(C)cc3C)o2)cc1	553	-7.3% (inactive)	19.7% (inactive)	97.5%	-124% (inactive)	193%	-0.477 (inactive)	-8.9e-06 (inactive)	0.00488 (inactive)	6.54% (inactive)	-0.256% (inactive)
Cc1ccc(-n2c(=O)c3sccc3n(CC(=O)NCc3ccco3)c2=O)cc1	488	0.3% (inactive)	21.9% (inactive)	103%	-9.8% (inactive)	108%	-0.579 (inactive)	-3.1e-05 (inactive)	0.0056 (inactive)	6.07% (inactive)	12.8% (inactive)
CC(C)(C)c1cc(C(=S)N2CCN(CCO)CC2)cc(C(C)(C)C)c1O	667	-1.4% (inactive)	10.4% (inactive)	105%	-150% (inactive)	128%	-0.534 (inactive)	-4.4e-05 (inactive)	0.00566 (inactive)	24.4% (inactive)	29.9% (inactive)
Cc1cccc2cc(CN(Cc3nnnn3C3CCCC3)C3CCCCC3)c(=O)[nH]c12	349	5.8% (inactive)	-3.3% (inactive)	99.1%	-44% (inactive)	106%	-0.466 (inactive)	4.8e-05 (inactive)	0.00597 (inactive)	7.22% (inactive)	21.3% (inactive)
Cc1cccc2cc(C(c3nnnn3C(C)(C)C)N3CCN(C(=O)c4ccco4)CC3)c(=O)[nH]c12 (stereo not drawn)	283	-1.9% (inactive)	-6.7% (inactive)	96.1%	-29.9% (inactive)	88.4%	-0.439 (inactive)	-5.7e-05 (inactive)	0.00557 (inactive)	13.4% (inactive)	16% (inactive)
O=C(O)CCCNS(=O)(=O)c1ccc(NCc2ccccc2)c(C(=O)O)c1	687	6.7% (inactive)	2.8% (inactive)	87.1%	7% (inactive)	91.1%	-0.343 (inactive)	-5e-05 (inactive)	0.00502 (inactive)	10.5% (inactive)	10.3% (inactive)
Cc1ccccc1CS(=O)(=O)Cc1ccc(C(=O)NCCCN2CCOCC2)o1	434	5% (inactive)	-1.9% (inactive)	99%	-156% (inactive)	120%	-0.586 (inactive)	-2.7e-05 (inactive)	0.00703 (inactive)	-17.1% (inactive)	-16.4% (inactive)
O=S(=O)(NCCSc1ccccc1)c1cccs1	652	-6.3% (inactive)	-14.5% (inactive)	103%	-12.2% (inactive)	104%	-0.208 (inactive)	-2e-05 (inactive)	0.00557 (inactive)	5.83% (inactive)	11.1% (inactive)
Cc1ccc(S(=O)(=O)n2nc(OC(=O)c3ccco3)cc2N)cc1	512	-8.3% (inactive)	-12% (inactive)	115%	-8.9% (inactive)	150%	-0.554 (inactive)	-9.4e-05 (inactive)	0.00488 (inactive)	-8.24% (inactive)	-6.95% (inactive)
COc1cc(NS(=O)(=O)c2cccc3nsnc23)c(C(=O)O)cc1OC	296	-6% (inactive)	-7.8% (inactive)	95.9%	5.3% (inactive)	136%	-0.575 (inactive)	-4.3e-05 (inactive)	0.00636 (inactive)	14.8% (inactive)	17.5% (inactive)
N#Cc1c(N)n(CCNC(=O)c2cccs2)c2nc3ccccc3nc12	578	10.7% (inactive)	17.7% (inactive)	99.9%	29.4% (inactive)	105%	-0.0517 (inactive)	-2.6e-05 (inactive)	0.00574 (inactive)	9.96% (inactive)	-10% (inactive)
COc1ccc(N2C(=O)CC(NC3CC3)C2=O)cc1 (stereo not drawn)	416	9.4% (inactive)	0.9% (inactive)	108%	7.7% (inactive)	110%	-0.577 (inactive)	1.5e-05 (inactive)	0.00561 (inactive)	16.4% (inactive)	24% (inactive)
CCN(CC)S(=O)(=O)N1CCC(C(=O)NCC2COc3ccccc3O2)CC1 (stereo not drawn)	616	17% (inactive)	-12.4% (inactive)	88.5%	-27.8% (inactive)	115%	-0.494 (inactive)	2.9e-05 (inactive)	0.00755 (inactive)	-4.12% (inactive)	1.83% (inactive)
CC(=O)N1CCc2cc(S(=O)(=O)NC(C(=O)NCc3ccccc3)C(C)C)ccc21 (stereo not drawn)	579	-3.8% (inactive)	23.8% (inactive)	110%	22.1% (inactive)	94.8%	-0.587 (inactive)	-1.2e-05 (inactive)	0.00584 (inactive)	10.6% (inactive)	15.4% (inactive)
CC(=O)Nc1ccc(Cl)c(C(N)=O)c1	445	-0.6% (inactive)	-12.1% (inactive)	94.4%	-97.8% (inactive)	113%	-0.581 (inactive)	-7.9e-05 (inactive)	0.00404 (inactive)	19.4% (inactive)	23.4% (inactive)
CCOC(=O)c1ccc(NC(=O)N2CCN(CCc3ccccc3)CC2)cc1	361	2.5% (inactive)	18.6% (inactive)	84.1%	20.3% (inactive)	75.8%	-0.475 (inactive)	-4.1e-05 (inactive)	0.00422 (inactive)	6.1% (inactive)	-14.9% (inactive)
CCOC(=O)N1CCN(c2cc(=O)n(-c3ccc(OCC)cc3)c(=O)[nH]2)CC1	551	-10% (inactive)	9.3% (inactive)	109%	-26.9% (inactive)	112%	-0.431 (inactive)	0.0001 (inactive)	0.00574 (inactive)	3.3% (inactive)	10.8% (inactive)
CCOC(=O)N1CCN(C(=O)CN(C)S(=O)(=O)c2ccc(OC)c(OC)c2)CC1	464	5.8% (inactive)	-12.7% (inactive)	118%	17.8% (inactive)	102%	-0.614 (inactive)	-3.8e-05 (inactive)	0.00404 (inactive)	16.2% (inactive)	20.5% (inactive)
CCOC(=O)c1cccc(NC(=O)CSc2nnc(-c3ccoc3C)n2CCOC)c1	553	-9.5% (inactive)	1% (inactive)	89.7%	-140% (inactive)	133%	-0.577 (inactive)	7.3e-06 (inactive)	0.00584 (inactive)	18.8% (inactive)	27.2% (inactive)
Cc1cc2c(s1)c1cnn(CC(=O)NCCc3ccccc3)c(=O)c1n2C	279	17.5% (inactive)	-21.4% (inactive)	104%	-76.9% (inactive)	102%	-0.236 (inactive)	-7.6e-06 (inactive)	0.00662 (inactive)	15.1% (inactive)	-1.81% (inactive)
Cc1cc(O)c(C2(C(F)(F)F)NCCNC2=O)cc1C (stereo not drawn)	560	4.7% (inactive)	24.3% (inactive)	84.5%	63.7% (inactive)	63.2%	-0.576 (inactive)	1e-05 (inactive)	0.00721 (inactive)	17.6% (inactive)	29.3% (inactive)
CCOc1ccccc1Nc1ncnc2ccccc12	394	9.3% (inactive)	8% (inactive)	93.2%	-40.8% (inactive)	120%	-0.548 (inactive)	-1.6e-05 (inactive)	0.00457 (inactive)	5.79% (inactive)	-12% (inactive)
